Source: ChEMBL document CHEMBL3853291, “Polycyclic Polyprenylated Derivatives from Hypericum uralum: Neuroprotective Effects and Antidepressant-like Activity of Uralodin A” (2016)

Assays:
[1] = system: PC-12; test: Neuroprotective activity against corticosterone-induced cell injury in rat PC12 cells assessed as cell viability at 1 uM after 48 hrs by MTT assay (reference value: 55.6 +/- 0.87%); assay type: functional; details: PC-12, 48 h, read-out: Activity
[2] = system: PC-12; test: Neuroprotective activity against corticosterone-induced cell injury in rat PC12 cells assessed as cell viability at 0.3 uM after 48 hrs by MTT assay (reference value: 55.6 +/- 0.87%); assay type: functional; details: PC-12, 48 h, read-out: Activity
[3] = system: PC-12; test: Neuroprotective activity against corticosterone-induced cell injury in rat PC12 cells assessed as cell viability at 3 uM after 48 hrs by MTT assay (reference value: 55.6 +/- 0.87%); assay type: functional; details: PC-12, 48 h, read-out: Activity
[4] = system: PC-12; test: Neuroprotective activity against corticosterone-induced cell injury in rat PC12 cells assessed as cell viability at 10 uM after 48 hrs by MTT assay (reference value: 55.6 +/- 0.87%); assay type: functional; details: PC-12, 48 h, read-out: Activity
[5] = system: PC-12; test: Neuroprotective activity against corticosterone-induced cell injury in rat PC12 cells assessed as cell viability at 0.1 uM after 48 hrs by MTT assay (reference value: 55.6 +/- 0.87%); assay type: functional; details: PC-12, 48 h, read-out: Activity
[6] = Antidepressant-like activity in LPS-induced ICR mouse assessed as decrease in immobility time at 25 mg/kg, ig qd for 5 days followed by LPS stimulation on 5th day injected 30 mins post last dose measured 24 hrs after stimulation monitored for last 4 mins by tail suspension test relative to control; assay type: functional, organism-based; design: scale not given: the % may be the effect or the level left
Procedure, shortened: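 Male ICR mice (18−22 g), n = 12 per group, given drug in 0.03% CMC-Na intragastrically once daily for 5 days. LPS 0.5 mg/kg i.p. 30 min after the last dose, with the test 24 h later. Mice visually and acoustically isolated, taped ~1 cm from the tail tip, hung 50 cm above the floor for 6 min. Passive motionless hanging timed over the last 4 min; mean ± SD.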

[7] = Antidepressant-like activity in LPS-induced ICR mouse assessed as decrease in immobility time at 25 mg/kg, ig qd for 5 days followed by LPS stimulation on 5th day injected 30 mins post last dose measured 24 hrs after stimulation monitored for last 4 mins by forced swim test relative to control; assay type: functional, organism-based; design: scale not given: the % may be the effect or the level left
Procedure, shortened: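 Male ICR mice (18−22 g), 12 per group. Drug suspended in 0.03% CMC-Na and given intragastrically once daily for 5 days. LPS 0.5 mg/kg i.p. 30 min after the day-5 dose, with testing 24 h later. Mice swim 6 min at 25 ± 1 °C in a cylinder (20 cm high, 14 cm diameter, 10 cm water). Floating immobility scored over the last 4 min; mean ± SD.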

[8] = Antidepressant-like activity in LPS-induced ICR mouse assessed as decrease in immobility time at 26 mg/kg, ig qd for 5 days followed by LPS stimulation on 5th day injected 30 mins post last dose measured 24 hrs after stimulation monitored for last 4 mins by tail suspension relative to control; assay type: functional, organism-based; design: scale not given: the % may be the effect or the level left
Procedure, shortened: (§1)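 Male ICR mice (18−22 g), n = 12 per group. Dosed intragastrically once daily for 5 days as a suspension in 0.03% CMC-Na. On day 5, LPS 0.5 mg/kg i.p. was given 30 min after dosing. Tests were run 24 h after LPS. FST used a 20 × 14 cm cylinder with 10 cm water at 25 ± 1 °C, 6 min swim. TST suspended mice 50 cm high by the tail tape for 6 min. Immobility was scored over the last 4 min.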

[9] = Antidepressant-like activity in LPS-induced ICR mouse assessed as decrease in immobility time at 13 mg/kg, ig qd for 5 days followed by LPS stimulation on 5th day injected 30 mins post last dose measured 24 hrs after stimulation monitored for last 4 mins by tail suspension test relative to control; assay type: functional, organism-based; design: scale not given: the % may be the effect or the level left; procedure, shortened: as §1
[10] = Antidepressant-like activity in LPS-induced ICR mouse assessed as decrease in immobility time at 13 mg/kg, ig qd for 5 days followed by LPS stimulation on 5th day injected 30 mins post last dose measured 24 hrs after stimulation monitored for last 4 mins by forced swim test relative to control; assay type: functional, organism-based; design: scale not given: the % may be the effect or the level left; procedure, shortened: as §1
[11] = Antidepressant-like activity in LPS-induced ICR mouse assessed as decrease in immobility time at 26 mg/kg, ig qd for 5 days followed by LPS stimulation on 5th day injected 30 mins post last dose measured 24 hrs after stimulation monitored for last 4 mins by forced swim test relative to control; assay type: functional, organism-based; design: scale not given: the % may be the effect or the level left; procedure, shortened: as §1

| SMILES | viability at 1 µM [1] | viability at 0.3 µM [2] | viability at 3 µM [3] | viability at 10 µM [4] | viability at 0.1 µM [5] | Activity [6] | Activity [7] | Activity [8] | Activity [9] | Activity [10] | Activity [11] |
| --- | --- | --- | --- | --- | --- | --- | --- | --- | --- | --- | --- |
| CC(C)=CCC[C@]1(C)[C@@H](CC=C(C)C)C[C@]2(CC=C(C)C)C(=O)C3=C(OC(C)(C)[C@H](O)C3)[C@@]1(C(=O)c1ccccc1)C2=O | 86.3% | 86.8% | 82.2% | 68.9% | 78.6% | – | – | – | – | – | – |
| CC(C)=CCC1=C2O[C@H](C(C)(C)O)CC[C@]3(C)[C@@H](CC=C(C)C)C[C@](CC=C(C)C)(C1=O)C(=O)[C@]23C(=O)c1ccccc1 | 83.5% | 82.7% | 81.6% | 84.2% | 83.4% | – | – | – | – | – | – |
| CC(C)=CCC[C@]1(C)[C@@H](CC=C(C)C)C[C@]23C[C@H](C(C)(C)O)OC2=C(CC=C(C)C)C(=O)[C@@]1(C(=O)c1ccccc1)C3=O | 68.1% | 72.8% | 78% | 86.6% | 82.9% | – | – | – | – | – | – |
| CC(C)=CCC[C@]1(C)[C@@H](CC=C(C)C)C[C@]2(CC=C(C)C)C(=O)C3=C(OC(C)(C)[C@H](O)C3)[C@@]1(C(=O)C(C)C)C2=O | 81.8% | 61.4% | 91.5% | 75.1% | 80.3% | – | – | – | – | – | – |
| CC(C)=CCC[C@]1(C)[C@@H](CC=C(C)C)C[C@@]2(CC=C(C)C)C(=O)[C@]1(C(=O)c1ccccc1)C(=O)C1=C2O[C@@H](C(C)(C)O)C1 | 74.7% | 56.6% | 72.9% | 75.9% | 55.6% | – | – | – | – | – | – |
| CNCCC(Oc1ccc(C(F)(F)F)cc1)c1ccccc1 (stereo unspecified) [FLUOXETINE] | 70.1% | 66.2% | 59.1% | 69.6% | 77.7% | 23.1% | 33.7% | – | – | – | – |
| CC(C)=CCC[C@]1(C)[C@@H](CC=C(C)C)C[C@]2(CC=C(C)C)C(=O)C(C(=O)c3ccccc3)=C3O[C@H](C(C)(C)O)C[C@@]31C2=O | 76.6% | 81.8% | 81.1% | 74.1% | 76.7% | – | – | – | – | – | – |
| CC(C)=CCC[C@]1(C)[C@@H](CC=C(C)C)C[C@]23C[C@@H](C(C)(C)O)OC2=C(CC=C(C)C)C(=O)[C@@]1(C(=O)c1ccccc1)C3=O | 85.9% | 87.1% | 90.2% | 85.3% | 85.7% | – | – | 12.6% | 6.6% | 21.4% | 28.1% |
| CC(C)=CCC[C@]1(C)[C@H](CC=C(C)C)C[C@]2(CC=C(C)C)C(=O)C(C(=O)C(C)C)=C3O[C@@H](C(C)(C)O)C[C@@]31C2=O | 77% | 68.1% | 63.8% | 61% | 80.9% | – | – | – | – | – | – |
| CC(C)=CCC[C@]1(C)[C@@H](CC=C(C)C)C[C@]2(C[C@H](O)C(C)(C)O)C(=O)C3=C(OC(C)(C)[C@@H](O)C3)[C@@]1(C(=O)c1ccccc1)C2=O | 78.5% | 77.7% | 72.5% | 80.9% | 77.9% | – | – | – | – | – | – |
| CC(C)=CCC[C@]1(C)[C@@H](CC=C(C)C)C[C@]2(CC=C(C)C)C(=O)C3=C(OC(C)(C)[C@@H](O)C3)[C@@]1(C(=O)c1ccccc1)C2=O | 77.6% | 80.8% | 69% | 65.9% | 70% | – | – | – | – | – | – |
| CC(C)=CCC[C@]1(C)[C@@H](CC=C(C)C)C[C@]2(C[C@H](O)C(C)(C)O)C(=O)C(C(=O)C(C)C)=C3O[C@H](C(C)(C)O)C[C@@]31C2=O | 81.1% | 80% | 76.5% | 71.5% | 72.3% | – | – | – | – | – | – |
| CC(C)=CCC[C@]1(C)[C@@H](CC=C(C)C)C[C@]23C[C@@H](C(C)(C)O)OC2=C(CC=C(C)C)C(=O)[C@@]1(C(=O)C(C)C)C3=O | 79.7% | 79.9% | 77.7% | 85.2% | 77.2% | – | – | – | – | – | – |
| CC(C)=CCC1=C2O[C@H](C(C)(C)O)CC[C@]3(C)[C@@H](CC=C(C)C)C[C@](C[C@H](O)C(C)(C)O)(C1=O)C(=O)[C@]23C(=O)c1ccccc1 | 65% | 57.5% | 59.7% | 53.2% | 55.9% | – | – | – | – | – | – |
| CC(C)=CCC[C@]1(C)[C@@H](CC=C(C)C)C[C@@]2(CC=C(C)C)C(=O)[C@]1(C(=O)c1ccccc1)C(=O)C1=C2O[C@H](C(C)(C)O)C1 | 72.2% | 77.7% | 74.4% | 57% | 69.9% | – | – | – | – | – | – |
| CC(C)=CCC[C@]1(C)[C@@H](CC=C(C)C)C[C@]2(CC=C(C)C)C(=O)C(C(=O)c3ccccc3)=C3O[C@@H](C(C)(C)O)C[C@@]31C2=O | 78.5% | 72.9% | 77.7% | 68.1% | 78.6% | – | – | – | – | – | – |
| CC(C)=CCC1=C2O[C@H](C(C)(C)O)CC[C@]3(C)[C@@H](C[C@H](O)C(C)(C)O)C[C@](CC=C(C)C)(C1=O)C(=O)[C@]23C(=O)C(C)C | 93.5% | 84.4% | 90.7% | 72.9% | 91.7% | – | – | – | – | – | – |
